Assay outcomes: PubChem BioAssay, several laboratories
The full list was thinned out, with hits kept by preference.
NOD2-RIPK2 inh – NOD2-RIPK2 binding disruptors in cells, primary screen, fluorescence, CHO cells, BLA complementation; Receptor-interacting serine/threonine-protein kinase 2 (Homo sapiens), O43353; CCF4 ratio; inhibition, % at 4.98 µM; hit rate 0.38% among 360,000; AID 624267, 2012; in the data active means inhibition above about 21%;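 further: 0% = vehicle only and 100% = reference blocker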
UPR CHOP act – activators of apoptotic CHOP UPR arm, primary screen, cell-based, CHO-CHOP luciferase reporter, luminescence, uHTS. UPR activation; percent of tunicamycin response over DMSO baseline. activation, % at 10 µM. hit rate 0.34% among 330,000. AID 449763, 2010;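 active means at 10 µM dose, activation of 40% or more, normalized to positive control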;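 further: 100% = tunicamycin at 10 µg/mL and 0% = DMSO alone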
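Test system: CHO CHOP reporter cells. Input: 500 CHO-CHOP cells per well. Medium: F12 with 10% FBS. Technique: luciferase luminescence. Measure: percent activation relative to tunicamycin control. Dosing: 10 µM compound, 0.5% DMSO. Timing: 16-18 h cell attachment, then 6 h compound exposure, 37 °C.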
CHOP inh – inhibitors of CHOP promoter induction, primary screen, cell-based, unfolded protein response, luciferase reporter; inhibition, % at 10 µM; hit rate 3.8% among 220,000; CHO-K1 CHOP-promoter luciferase, tunicamycin-induced, 15-18 h; AID 2732, 2010;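 active means compounds that reduced the stress-induced luciferase reporter signal by more than about 70% of percent inhibition, limit read from the data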;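 further: 0% = tunicamycin plus vehicle and 100% = wells without tunicamycin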
TLR9-MyD88 inh – inhibitors of TLR9-MyD88 association in cells, primary screen, cell-based, CHO, BLA complementation, fluorescence | Toll-like receptor 9 (Homo sapiens) + Myeloid differentiation primary response protein … | CCF4 FRET ratio | inhibition, % at 4.98 µM | hit rate 0.21% among 340,000 | AID 504734, 2011;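 active means inhibition above the mean over all tested compounds plus 3 SD, cut at about 21% in these data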;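 further: 0% = DMSO only wells and 100% = clavulanate BLA inhibitor control wells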
Target sequence (Q99836 whole entry, looked up): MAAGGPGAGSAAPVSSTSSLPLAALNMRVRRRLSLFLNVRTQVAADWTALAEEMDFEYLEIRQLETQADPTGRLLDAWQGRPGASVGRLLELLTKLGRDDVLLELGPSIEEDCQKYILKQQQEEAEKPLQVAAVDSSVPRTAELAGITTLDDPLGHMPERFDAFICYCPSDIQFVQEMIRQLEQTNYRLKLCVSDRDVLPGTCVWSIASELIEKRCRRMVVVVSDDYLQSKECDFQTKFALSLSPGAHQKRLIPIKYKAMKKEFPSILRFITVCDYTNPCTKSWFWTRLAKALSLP
Target sequence (Q9NR96 whole entry, looked up): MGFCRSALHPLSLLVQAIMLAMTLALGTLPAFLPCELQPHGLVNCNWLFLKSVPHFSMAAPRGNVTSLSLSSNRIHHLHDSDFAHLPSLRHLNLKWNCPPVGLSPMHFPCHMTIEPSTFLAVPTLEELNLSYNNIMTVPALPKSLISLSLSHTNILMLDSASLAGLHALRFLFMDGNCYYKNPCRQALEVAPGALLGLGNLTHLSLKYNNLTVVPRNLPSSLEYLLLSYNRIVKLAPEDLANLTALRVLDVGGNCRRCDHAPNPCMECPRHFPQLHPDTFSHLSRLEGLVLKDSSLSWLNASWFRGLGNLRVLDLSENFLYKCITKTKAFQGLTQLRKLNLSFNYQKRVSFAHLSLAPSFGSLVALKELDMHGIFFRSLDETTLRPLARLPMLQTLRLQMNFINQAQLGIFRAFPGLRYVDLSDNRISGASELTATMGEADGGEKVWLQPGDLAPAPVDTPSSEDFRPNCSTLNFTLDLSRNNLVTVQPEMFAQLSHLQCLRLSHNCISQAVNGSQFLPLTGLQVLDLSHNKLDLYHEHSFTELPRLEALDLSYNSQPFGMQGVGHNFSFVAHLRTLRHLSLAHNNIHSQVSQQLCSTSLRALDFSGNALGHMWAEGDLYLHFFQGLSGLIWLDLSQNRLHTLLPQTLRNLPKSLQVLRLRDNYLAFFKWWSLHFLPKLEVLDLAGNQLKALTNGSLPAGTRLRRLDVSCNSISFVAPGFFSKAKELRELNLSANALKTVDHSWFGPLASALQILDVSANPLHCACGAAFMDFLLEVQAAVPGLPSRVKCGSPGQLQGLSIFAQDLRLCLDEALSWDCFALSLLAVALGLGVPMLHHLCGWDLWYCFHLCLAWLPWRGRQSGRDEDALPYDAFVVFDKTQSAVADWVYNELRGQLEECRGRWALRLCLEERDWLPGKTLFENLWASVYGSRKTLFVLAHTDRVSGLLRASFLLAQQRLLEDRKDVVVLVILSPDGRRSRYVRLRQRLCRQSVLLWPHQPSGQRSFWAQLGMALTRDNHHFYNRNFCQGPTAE
UPR XBP1 act – activators of adaptive XBP1 UPR arm, primary screen, cell-based, CHO-XBP1 luciferase reporter, luminescence, uHTS. IRE1-XBP1 UPR activation; percent of tunicamycin response, DMSO as zero. activation, % at 20 µM. hit rate 0.33% among 330,000. AID 463104, 2010;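 active means versus positive control, 20 µM dose yields 30% or more activation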;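 further: 100% = tunicamycin at 10 µg/mL and 0% = DMSO only wells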
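Material: CHO cell line with stable XBP1 luciferase reporter; buffer or medium: F12 medium containing 10% fetal bovine serum; compound: single point, 20 µM final compound, 1% DMSO; incubation: 6 h treatment, 37 °C; measured by: glow luminescence from Steady-Glo reagent; evaluation: activation, % of tunicamycin; control set: tunicamycin high, DMSO low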
TLR4 MyD88 comp – inhibitors of TLR4-MyD88 association in cells, primary screen, cell-based, HeLa CL3-4, BLA complementation, FRET ratio; Toll-like receptor 4 (Homo sapiens) + Myeloid differentiation primary response protein …; HeLa CL3-4 TLR4/MyD88 BLA complementation; inhibition, % at 8.4 µM; hit rate 0.18% among 200,000; in the data active means inhibition above about 25%;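 further: 0% = vehicle and 100% = reference inhibitor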
CHOP inh conf – retest of CHOP induction inhibitors, confirmation, cell-based. inhibition, % at 10 µM. hit rate 45% among 2,100. shares compounds with CHOP inh. CHO-CHOP promoter luciferase reporter, tunicamycin-induced, luminescence;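 active means mean of three repeat readings of reporter signal inhibition above a set limit, cut at about 70% in these data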;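 further: 0% = tunicamycin plus vehicle and 100% = wells lacking tunicamycin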
UPR CHOP confirm – activators of apoptotic CHOP UPR arm, confirmation, cell-based, CHO-CHOP luciferase reporter, single concentration. activation, % at 10 µM. shares compounds with UPR CHOP act. hit rate 64% among 1,000. CHO-CHOP cells, CHOP-luciferase reporter luminescence; percent of tunicamycin response, DMSO as zero; in the data active means activation above about 33%;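 further: 0% = DMSO wells and 100% = tunicamycin 10 µg/mL wells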
UPR XBP1 confirm – IRE1-XBP1 UPR arm activators, confirmation, cell-based, CHO-XBP1 luciferase reporter, luminescence, single concentration; activation, % at 20 µM; AID 485299, 2010; hit rate 63% among 1,000; shares compounds with UPR XBP1 act;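 active means reporter signal at least 30% of the positive control's activation in two or more of four replicate wells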;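 further: plate controls were DMSO negative control for no effect and tunicamycin 10 µg/mL positive control for full effect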
NOD2 RIPK2 conf – NOD2-RIPK2 binding disruptors, retest, confirmation, fluorescence, CHO cells, BLA complementation, triplicate; shares compounds with NOD2-RIPK2 inh; CCF4 FRET; inhibition, % at 4.98 µM; hit rate 70% among 1,200; AID 624370, 2012;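 active means mean inhibition across replicates above a set limit taken from the earlier primary screen, cut at about 21% in these data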;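 further: 0% = DMSO-only wells and the high end = clavulanate BLA-blocked wells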
BLA counter – NOD2-RIPK2 counterscreen BLA reporter activity. hit rate 57% among 1,200. inhibition, % at 4.98 µM. CHO BLA reporter, CCF4 FRET ratio. AID 624371. shares compounds with NOD2-RIPK2 inh;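 active means mean inhibition above the low-control mean inhibition plus three low-control SD, cut at about 11% in these data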;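 further: 0% = DMSO only wells and 100% = clavulanate high control wells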
The depositor's hits bear a star; . = no result given.

SMILES	NOD2-RIPK2 inh	UPR CHOP act	CHOP inh	TLR9-MyD88 inh	UPR XBP1 act	TLR4 MyD88 comp	CHOP inh conf	others
Cc1ccc(NP(=O)(Oc2ccccc2)Oc2ccccc2)cc1	-2	.	.	-9	.	.	.
CN(C)C(=S)SSC(=S)N(C)C	-13	.	106*	3	.	1	-134
CC[C@H](C)[C@@H]1O[C@@]2(C=CC1C)CC1C[C@@H](CC=C(C)C(O[C@H]3CC(OC)C(O[C@H]4CC(OC)C(O)C(C)O4)C(C)O3)C(C)C=CC=C3CO[C@@H]4C(O)C(C)=C[C@@H](C(=O)O1)[C@]34O)O2 (some centres not stated)	.	36	.	.	50*	.	.
CCC(C)c1cnc(CC(C)C)c(=O)n1O (configuration not stated)	-12	.	.	.	.	.	.
CCc1ccc(NP(=O)(Oc2ccccc2F)Oc2ccccc2F)cc1	-3	-1	98*	2	-4	3	102*
CCCCCCn1c(=O)c(C(=O)Nc2cnccn2)c(O)c2ccccc21	-1	14	96*	-6	4	9	120*
Cc1ccc(OP(=O)(NC(C)c2ccccc2)Oc2ccc(C)cc2)cc1 (configuration not stated)	11	-1	77*	-1	-2	-15	.
Cc1cccc(NP(=O)(Oc2ccccc2F)Oc2ccccc2F)c1C	-8	1	58	-3	-3	-7	.
Fc1cccc(-c2ccc3c(c2)CN(C(=S)NCCc2ccccc2)Cc2cnnn2-3)c1	2	.	.	.	.	.	.
c1ccc2sc(C3(N4CCCCC4)CCCCC3)cc2c1	.	.	-2	.	.	.	.
CC(C)(O)[C@H]1O[C@H]2CC[C@@]3(C)[C@@](O)(CC[C@H]4Cc5c([nH]c6ccccc56)[C@@]43C)C2=CC1=O	.	1	82*	.	-7	-6	.
O=C(CSC1c2ccccc2-c2ccccc21)N/N=C/c1ccccc1O	-5	-3	100*	5	1	-1	118*
COC(=O)[C@@H]1[C@@H](C(=O)OC)C2(c3ccccc3-c3ccccc32)N(c2ccc(Cl)cc2)N1C#N	71*	-10	109*	2	-7	8	124*	NOD2 RIPK2 conf=68*;BLA counter=2
CN1CCN(c2nc3ccccn3c(=O)c2C=C2C(=O)N(C)C(=O)N(C)C2=O)CC1	-7	-1	7	9	-3	7	.
O=C(c1ccc(Cl)cc1)C1CCCN(Cc2ccc3ncccc3c2)C1 (configuration not stated)	5	0	27	8	-2	4	.
CCOc1ccc(N2C(=O)/C(=C\c3cccs3)C(=O)NC2=S)cc1	.	268*	106*	.	-7	11	-100	UPR CHOP confirm=63*
CCC(C)NC(=O)c1c(N)n(CC2CCCO2)c2nc3ccccc3nc12 (configuration not stated)	-2	1	96*	-2	1	-19	103*
COc1ccc2c3c1OC1[C@H](O)CCC4[C@@H](C2)N(C)CC[C@]314 (some centres not stated)	-4	0	.	3	-1	.	.
CSc1ncc(/C=C2/C(=O)NC(=O)N(c3ccc(C)cc3)C2=O)cn1	2	-1	-4	-7	-3	11	.
C/C=C(\C)C(=O)OC1C(C)=C2C(C1OC(=O)CCCCC)C(C)(OC(C)=O)CC(OC(=O)CCC)C1(O)C2OC(=O)C1(C)O (configuration not stated)	.	22	105*	.	61*	.	125*
O=C1NC(=O)N(Cc2ccccc2)C(=O)/C1=C\c1ccco1	-1	2	106*	-4	71*	8	-47	UPR XBP1 confirm=29*
Cc1ccc(O)c(CN2CCN(c3ccccc3)CC2)c1	2	0	61	1	0	6	.
CCOC(=O)c1c(-n2c(C)cc(C=C3C(=O)NC(=O)NC3=O)c2C)sc2c1CCCC2	11	5	96*	-8	0	6	42
Cc1ccc(N2C(=O)NC(=O)/C(=C/c3cnn(-c4ccc(C)cc4)c3)C2=O)cc1	2	87*	102*	-19	3	0	-79	UPR CHOP confirm=93*
Brc1ccc(CN2CCNCC2)s1	-3	-3	71*	3	-3	2	.
CCN1C(=O)C(=Cc2cc(C)n(C3CC3)c2C)C(=O)N(CC)C1=S	-5	1	9	-11	1	8	.
CCOC(=O)C1(CCOc2ccccc2)CCN(Cc2ccc(C)s2)CC1	3	-1	101*	-3	-2	-12	57
CC1=C2[C@@H]3OC(=O)[C@H](C)C3CC[C@@]2(C)C=CC1=O (some centres not stated)	-6	0	.	-6	-5	.	.
